# EP2 mod: EP2 receptor modulators, cAMP readout, primary screen, cell-based, HTRF cAMP, PGE2 stimulation | Prostaglandin E2 receptor EP2 subtype (Homo sapiens), P43116 | 260,000 compounds, 0.83% hits | induction, % at 25 µM | EP2-expressing cells, cAMP HTRF FRET, PGE2 co-stimulation;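 active = compounds whose cAMP rise, as percent of the full-agonist control response, exceeds 60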;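 note: rat C6 glioma line stably carrying human EP2 under a CMV promoter; the protocol text gives 20 µM as final concentration; 100% = response of wells given 1 µM PGE2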
# EP2 antag: human EP2 receptor antagonists, primary screen, TR-FRET cAMP, C6 glioma cells. Prostaglandin E2 receptor EP2 subtype (Homo sapiens), P43116. C6 glioma cells expressing human EP2; cells stimulated with saturating PGE2. inhibition, % at 25 µM. 260,000 compounds, 0.52% hits;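 active = percent inhibition above 40 after rounding to a whole number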;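 note: rat C6 glioma host cells with rolipram phosphodiesterase inhibitor present; the protocol text gives 20 µM as final concentration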
# FXIa inh 1536: human FXIa protease inhibitors, primary screen, biochemical, 1536-well; Coagulation factor XI (Homo sapiens), P03951; purified FXIa, Boc-Glu-Ala-Arg-AMC fluorogenic substrate; inhibition, % at 5 µM; 220,000 compounds, 0.14% hits;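 active = inhibition of at least 40%; inactive = inhibition below 40%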;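 note: fluorescence of freed AMC excited at 355 nm; 0% = enzyme without compound and 100% = no enzyme blank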
# Target sequence (P03951 19-387 limits assumed): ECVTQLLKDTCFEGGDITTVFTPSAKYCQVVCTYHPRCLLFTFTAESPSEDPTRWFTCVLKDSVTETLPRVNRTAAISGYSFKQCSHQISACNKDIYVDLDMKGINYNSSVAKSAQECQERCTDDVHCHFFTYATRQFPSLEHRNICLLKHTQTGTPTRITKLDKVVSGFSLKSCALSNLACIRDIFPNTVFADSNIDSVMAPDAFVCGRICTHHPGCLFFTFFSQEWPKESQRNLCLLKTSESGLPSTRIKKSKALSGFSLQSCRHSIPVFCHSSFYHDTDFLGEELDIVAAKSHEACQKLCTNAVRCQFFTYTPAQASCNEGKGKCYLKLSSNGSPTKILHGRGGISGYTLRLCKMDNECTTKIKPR
# Target sequence (P03951 388-625 limits assumed): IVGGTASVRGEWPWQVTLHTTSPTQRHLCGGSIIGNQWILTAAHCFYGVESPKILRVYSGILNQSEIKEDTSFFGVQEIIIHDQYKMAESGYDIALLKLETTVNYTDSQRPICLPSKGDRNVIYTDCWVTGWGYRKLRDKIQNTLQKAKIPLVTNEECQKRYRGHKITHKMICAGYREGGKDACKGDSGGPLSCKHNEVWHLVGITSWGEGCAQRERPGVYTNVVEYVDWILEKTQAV
# KLK5 inh: human KLK5 protease inhibitors, primary screen, biochemical, 1536-well | Kallikrein-5 (Homo sapiens), Q9Y337 | recombinant hK5, fluorogenic AMC substrate cleavage | inhibition, % at 5 µM | 210,000 compounds, 0.59% hits | AID 873, 2007;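 active = inhibition of 40% or more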;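 note: 0% = enzyme controls without compound and 100% = no-enzyme blanks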
# thrombin 1536: human alpha-thrombin inhibitors, primary screen, counter-screen for coagulation protease inhibitor project, biochemical, 1536-well, fluorogenic AMC substrate | inhibition, % at 5 µM | 220,000 compounds, 0.26% hits | Boc-VPR-AMC fluorogenic substrate cleavage;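 active = inhibition at or above 40%; inactive = inhibition below 40%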;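 note: 0% = enzyme with no compound and 100% = wells without enzyme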
#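 System: Human alpha-thrombin protein | Medium: pH 7.5 Tris (50 mM) with NaCl 150 mM, Tween 20 0.05% | Times: Enzyme reaction carried out at room temperature | Detection: AMC fluorescence, 355/460 nm | Evaluation: Percent inhibition scaled between no-compound controls and no-enzyme blanks | Benchmarks: Enzyme without compound as high, wells lacking enzyme as low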
# FXIIa inh: human FXIIa protease inhibitors, primary screen, biochemical, 1536-well | inhibition, % at 5 µM | 220,000 compounds, 0.3% hits | purified FXIIa, Boc-QGR-AMC fluorogenic substrate, 2 h; in the data active = inhibition above about 40%;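 note: 0% = enzyme with no compound and 100% = blank without enzyme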
# EP2 cAMP induct: cAMP induction in EP2, EP4, beta2-AR and parental cells, confirmation, counter-screen for EP2 modulator project, cell-based, five parallel assays, C6 glioma, HEK293. cAMP HTRF induction; plus low (about EC15) PGE2 agonist. calls only at 20 µM (by protocol). shares compounds with EP2 mod. 1,300 compounds, 47% hits. AID 1080, 2008;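 active = cAMP induction above 50% in the main assay while under 30% in all four parallel counter assays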;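 note: rat C6 glioma cells stably expressing human EP2 receptor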
# Active calls of the source: *; i = inactive; . = no result given; + = active, no number. The list is not random: actives were taken first. Their share in the collection is about 2.1%.
SMILES,EP2 mod,EP2 antag,FXIa inh 1536,KLK5 inh,thrombin 1536,FXIIa inh,EP2 cAMP induct
CCOC(=O)c1c(N)sc2c1CCC(CC)C2 (stereo not given),65.7*,11.1,-3.8,-10.6,-4.2,9.2,i
CC(=O)N1c2ccc(NC(=O)Cn3cnc4sc(C)cc4c3=O)cc2CC1C (stereo not given),3.5,2.1,.,.,.,.,.
Cc1ccc(S(=O)(=O)NCC(=O)N(c2ccccc2)C(C(=O)NCc2ccccc2)c2ccco2)cc1 (stereo not given),68.3*,7.4,6.6,-13.2,1.4,13.5,i
Cc1ccc(-c2nnc(N3CCC(C)CC3)c3ccccc23)cc1,73.6*,7.9,2.4,-4.4,-16.1,5.7,i
O=C(Nc1ccccc1N1CCCCC1)c1cccc([N+](=O)[O-])c1,50.9,2.8,2.3,-7.4,-10.3,11.1,+
C=CCNC(=O)CN1C(=O)c2cccc3cccc1c23,-21.4,14.8,.,.,.,.,.
C/C(=N\N(Cc1ccccc1)c1ccccc1)c1ccncc1,75.1*,17.0,-2.6,-1.9,-5.2,.,+
COc1ccc(OC)c(NC(=O)c2cc3n(n2)C(C(F)(F)F)CC(c2ccc4c(c2)OCO4)N3)c1 (stereo not given),.,5.3,.,.,.,.,.
C=CCn1c(=O)c(C(=O)NCCc2ccccc2)c(O)c2ccccc21,66.8*,8.4,4.4,3.2,4.7,15.0,i
COCCOc1cc(NC(=O)c2sccc2Oc2ccc([N+](=O)[O-])cc2F)c(Cl)cc1Cl,29.7,7.3,0.5,-21.0,-11.7,12.6,.
Cc1nc(SCCC(=O)O)c2ccccc2n1,82.5*,25.0,1.6,2.2,-7.2,4.1,i
COc1ccccc1CN(C)CC(=O)Nc1ccccc1-c1ccccc1,70.7*,8.0,-8.5,-21.6,-0.4,-1.4,+
Cc1cc2ccccn2c1C(=O)c1ccc(Cl)cc1,65.1*,5.8,1.9,3.2,6.0,17.1,i
COc1ccc(-c2csc(NCCCN3CCOCC3)n2)cc1,-5.3,8.2,.,.,.,.,.
CC(=O)c1sc(-c2ccccn2)nc1C,1.0,7.8,2.4,.,0.8,8.6,.
CCOc1ccc(C(=O)Nc2nncs2)cc1,-4.1,8.2,.,.,.,.,.
Cc1ccccc1CN(C)CC(=O)Nc1ccccc1Oc1ccccc1,67.7*,4.0,1.2,-9.7,-5.2,4.8,+
COc1ccccc1/C=C(/C(=O)OCC(=O)Nc1ccccc1C(C)C)c1ccccc1,68.4*,10.5,10.4,-1.7,3.6,15.8,+
Cc1ccc(OCC(=O)N2CCN(C(=O)c3cccc4ccccc34)CC2)cc1,-87.1,7.9,.,.,.,.,.
COc1ccc(CC(=O)NCC2CCN(c3nc(C)cc(C)n3)CC2)cc1OC,2.4,10.0,.,.,.,.,.
COCCOC(=O)C1=C(C)OC(N)=C(C#N)C1c1cc2ccc(C)c(C)c2[nH]c1=O (stereo not given),-51.1,7.5,.,.,.,.,.
O=c1[nH]c2cc3c(cc2cc1C(c1nnnn1CC1CCCO1)N1CCc2ccccc2C1)OCO3 (stereo not given),-14.9,8.8,.,.,.,.,.
Cc1sc(NC(=O)c2ccccc2F)c(CN2CCCCC2)c1C,84.2*,17.4,5.5,-18.2,-3.0,6.2,i
Cc1cc(C(F)(F)F)c2c(N)c(C(=O)C(C)(C)C)sc2n1,30.6,8.5,.,.,.,.,.
CCOc1ccc(NC(=O)N2CCCC2C(=O)Nc2c(OC)cccc2OC)cc1 (stereo not given),17.4,14.5,.,.,.,.,.
COc1ccc2[nH]c(=O)c(C(c3nnnn3C(C)(C)C)N3CCc4ccccc4C3)cc2c1 (stereo not given),-35.3,5.2,.,.,.,.,.
C[C@@H]1CC[C@H]2C(C)(C)C3CC12CC[C@@]3(C)O (stereo not given in full),65.4*,11.1,.,.,.,.,+
CCSC1=N/C(=C\c2ccccc2)C(=O)N1c1ccc(OC)cc1,79.2*,5.6,-2.2,4.2,-9.9,4.5,+
